Measurements collected from several papers.
Target: Serine/threonine-protein kinase PknB (pknB, Mycobacterium tuberculosis, UniProt P9WI81)

| Compound | effect on | technique | tested at | quantity | result |
| --- | --- | --- | --- | --- | --- |
| Nc1ncnc2occ(-c3ccc(NC(=O)Nc4cc(C(F)(F)F)ccc4F)cc3)c12 | cell-free assay | – | 20 µM | remaining signal | 66% |
| C[C@H](c1ccnc(Nc2nc3ccc(-c4cc(N(C)C)ncn4)cc3[nH]2)c1)N1CCN(C(=O)CC(F)(F)F)CC1 | cell-free assay | competition with immobilised ligand | 0.1 µM | remaining binding | 91% |
| CC1CCCN1c1nccc(-c2cnn3ncccc23)n1 (centres unmarked) | binding | – | 1 µM | remaining binding | 100% |
| Nc1ncc(-c2nc(N3CCOCC3)nc(N3CCOCC3)n2)c(C(F)F)n1 | cell-free assay | – | 10 µM | remaining signal | 66% |
| COc1cc(Nc2ncc(F)c(Nc3ccc4c(n3)NC(=O)C(C)(C)O4)n2)cc(OC)c1OC | binding | competition with immobilised ligand | 10 µM | inhibition | 46% |
| Cc1ccc(C(=O)Nc2ccc(CN3CCN(C)CC3)c(C(F)(F)F)c2)cc1C#Cc1cnc2cccnn12 | cell-free assay | – | 23.5 nM | remaining signal | 98% |
| CN(C)c1nccc(-c2cnn3ncccc23)n1 | binding | – | 1 µM | remaining binding | 76% |
| C[C@@H]1CN(c2cc(-c3n[nH]c4ccc(OC5(C)CC5)cc34)ncn2)C[C@H](C)O1 | cell-free assay | competition with immobilised ligand | 0.1 µM | remaining binding | 95% |
